From ChEMBL document CHEMBL4342523, “Discovery and Development of S6821 and S7958 as Potent TAS2R8 Antagonists” (J Med Chem, 2020) come the findings set out here.

≈ marks a conversion by molar mass, not a printed value. Calls of active or inactive are those of the source. No cut-off for these calls is given here.

A short description of data set [1]: Solubility of the compound in pH 7.1 buffer measured after 24 hrs. The format is physicochemical.
Data set [2] is described as follows: Ratio of solubility of the compound in pH 7.1 buffer measured after 24 hrs to IC50 for antagonist activity at recombinant human TAS2R8 expressed in cells co-expressing Galpha16gust44 assessed as inhibition of andrographolide-induced intracellular calcium level. The format is cell-based.
Data set [3] is described as follows: Stability of the compound in pH 2.8 buffer assessed as parent compound remaining measured after 24 hrs at 100 degC. The format is physicochemical. Conditions: read-out: Stability.
Data set [4] is described as follows: Stability of the compound in pH 7.1 buffer assessed as parent compound remaining measured after 24 hrs at 100 degC. To be noted: read-out: Stability. It counts as physicochemical.
Data set [5] addresses T1, Taste receptor type 2 member 1 (Homo sapiens) (UniProt Q9NYW7).
T1 sequence (whole entry): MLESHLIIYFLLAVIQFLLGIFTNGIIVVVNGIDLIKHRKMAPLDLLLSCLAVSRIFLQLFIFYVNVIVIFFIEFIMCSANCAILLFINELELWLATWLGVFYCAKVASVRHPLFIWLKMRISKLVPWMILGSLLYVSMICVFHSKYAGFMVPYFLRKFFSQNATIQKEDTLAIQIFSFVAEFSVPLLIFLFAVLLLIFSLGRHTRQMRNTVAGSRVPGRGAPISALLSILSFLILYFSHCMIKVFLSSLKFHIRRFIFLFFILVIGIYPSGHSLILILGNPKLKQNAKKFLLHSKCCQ
As to the kind of experiment: Antagonist activity at recombinant human TAS2R1 transiently expressed in HEK293T co-expressing Galpha16gust44 assessed as inhibition of picric acid-induced intracellular calcium level by measuring remaining activity at 25 uM by fluo-4AM dye based FLIPR assay relative to control. It counts as functional, cell-based.

Data set [6] addresses Taste receptor type 2 member 3 (Homo sapiens) (UniProt Q9NYW6). As to the kind of experiment: Antagonist activity at recombinant human TAS2R3 transiently expressed in HEK293T co-expressing Galpha16gust44 assessed as inhibition of chloroquine-induced intracellular calcium level by measuring remaining activity at 25 uM by fluo-4AM dye based FLIPR assay relative to control. It counts as functional, cell-based. A general note: A change in cytosolic calcium serves as a functional read-out for many receptors and channels.

The target in data set [7] is Taste receptor type 2 member 4 (Homo sapiens) (UniProt Q9NYW5). The experiment in a line: Antagonist activity at recombinant human TAS2R4 transiently expressed in HEK293T co-expressing Galpha16gust44 assessed as inhibition of chloroquine-induced intracellular calcium level by measuring remaining activity at 25 uM by fluo-4AM dye based FLIPR assay relative to control. It counts as functional, cell-based.

Data set [8] concerns the target T2, Taste receptor type 2 member 8 (Homo sapiens) (UniProt Q9NYW2).
T2 sequence (whole entry): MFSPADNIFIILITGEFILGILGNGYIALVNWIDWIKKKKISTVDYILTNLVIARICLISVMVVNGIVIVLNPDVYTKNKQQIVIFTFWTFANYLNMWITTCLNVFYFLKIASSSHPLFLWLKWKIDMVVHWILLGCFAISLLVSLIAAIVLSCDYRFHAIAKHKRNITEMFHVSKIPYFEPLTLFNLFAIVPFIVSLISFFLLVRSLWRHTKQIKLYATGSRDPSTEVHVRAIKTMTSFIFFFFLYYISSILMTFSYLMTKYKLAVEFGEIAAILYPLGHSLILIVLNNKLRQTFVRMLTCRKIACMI
The experiment in a line: Antagonist activity at recombinant human TAS2R8 transiently expressed in HEK293T co-expressing Galpha16gust44 assessed as inhibition of andrographolide-induced intracellular calcium level by measuring remaining activity at 25 uM by fluo-4AM dye based FLIPR assay relative to control. It counts as functional, cell-based.

Data set [9] concerns the target Taste receptor type 2 member 9 (Homo sapiens) (UniProt Q9NYW1). As to the kind of experiment: Antagonist activity at recombinant human TAS2R9 transiently expressed in HEK293T co-expressing Galpha16gust44 assessed as inhibition of ofloxacin-induced intracellular calcium level by measuring remaining activity at 25 uM by fluo-4AM dye based FLIPR assay relative to control. It counts as functional, cell-based.

Data set [10] addresses Taste receptor type 2 member 13 (Homo sapiens) (UniProt Q9NYV9). The experiment in a line: Antagonist activity at recombinant human TAS2R13 transiently expressed in HEK293T co-expressing Galpha16gust44 assessed as inhibition of oxyphenonium-induced intracellular calcium level by measuring remaining activity at 25 uM by fluo-4AM dye based FLIPR assay relative to control. The format is functional, cell-based.

The target in data set [11] is T3, Taste receptor type 2 member 14 (Homo sapiens) (UniProt Q9NYV8).
T3 sequence (whole entry): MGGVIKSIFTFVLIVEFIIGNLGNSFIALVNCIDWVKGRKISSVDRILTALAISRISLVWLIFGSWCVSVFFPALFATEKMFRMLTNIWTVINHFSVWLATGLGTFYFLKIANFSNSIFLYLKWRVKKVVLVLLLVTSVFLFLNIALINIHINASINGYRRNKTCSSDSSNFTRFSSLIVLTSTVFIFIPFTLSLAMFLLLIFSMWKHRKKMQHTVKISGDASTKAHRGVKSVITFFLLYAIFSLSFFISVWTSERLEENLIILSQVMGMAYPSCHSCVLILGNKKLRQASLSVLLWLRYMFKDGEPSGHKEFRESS
As to the kind of experiment: Antagonist activity at recombinant human TAS2R14 transiently expressed in HEK293T co-expressing Galpha16gust44 assessed as inhibition of aristolochic acid-induced intracellular calcium level by measuring remaining activity at 25 uM by fluo-4AM dye based FLIPR assay relative to control. It counts as functional, cell-based.

Data set [12] addresses Taste receptor type 2 member 31 (Homo sapiens) (UniProt P59538). As to the kind of experiment: Antagonist activity at recombinant human TAS2R31 transiently expressed in HEK293T co-expressing Galpha16gust44 assessed as inhibition of aristolochic acid-induced intracellular calcium level by measuring remaining activity at 25 uM by fluo-4AM dye based FLIPR assay relative to control. The format is functional, cell-based.

In data set [13] the target is Taste receptor type 2 member 39 (Homo sapiens) (UniProt P59534). As to the kind of experiment: Antagonist activity at recombinant human TAS2R39 transiently expressed in HEK293T co-expressing Galpha16gust44 assessed as inhibition of ranitidine-induced intracellular calcium level by measuring remaining activity at 25 uM by fluo-4AM dye based FLIPR assay relative to control. It counts as functional, cell-based.

Data set [14] concerns the target Taste receptor type 2 member 41 (Homo sapiens) (UniProt P59536). As to the kind of experiment: Antagonist activity at recombinant human TAS2R41 transiently expressed in HEK293T co-expressing Galpha16gust44 assessed as inhibition of picric acid-induced intracellular calcium level by measuring remaining activity at 25 uM by fluo-4AM dye based FLIPR assay relative to control. The format is functional, cell-based.

Data set [15] addresses Taste receptor type 2 member 50 (Homo sapiens) (UniProt P59544). As to the kind of experiment: Antagonist activity at recombinant human TAS2R50 transiently expressed in HEK293T co-expressing Galpha16gust44 assessed as inhibition of andrographolide-induced intracellular calcium level by measuring remaining activity at 25 uM by fluo-4AM dye based FLIPR assay relative to control. It counts as functional, cell-based.

The subject of another data set is Homo sapiens. The experiment in a line: In vivo antagonist activity at TAS2R8 in human assessed as reduction in coffee-inudced bitterness at 5 uM by 2-AFC test. The format is functional. Also on record: scale not given: the % may be the effect or the level left. An outline of the steps:
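Paired coffee test: 1.5× coffee with milk versus same with 5 μM compound added from ethanol stock; trained panelists chose the more bitter sample; 17 panelists × 3 replicates (51 responses).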

Taste receptor type 2 member 3 (Homo sapiens), sequence (Q9NYW6 whole entry): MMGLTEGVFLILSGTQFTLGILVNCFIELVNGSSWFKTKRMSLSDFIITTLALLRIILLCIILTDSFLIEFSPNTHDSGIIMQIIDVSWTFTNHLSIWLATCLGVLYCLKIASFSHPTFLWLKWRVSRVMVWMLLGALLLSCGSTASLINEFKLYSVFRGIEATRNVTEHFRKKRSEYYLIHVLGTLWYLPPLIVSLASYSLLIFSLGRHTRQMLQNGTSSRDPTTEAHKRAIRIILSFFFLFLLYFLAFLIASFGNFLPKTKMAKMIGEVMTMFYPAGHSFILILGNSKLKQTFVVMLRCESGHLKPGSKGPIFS
Taste receptor type 2 member 13 (Homo sapiens), sequence (Q9NYV9 whole entry): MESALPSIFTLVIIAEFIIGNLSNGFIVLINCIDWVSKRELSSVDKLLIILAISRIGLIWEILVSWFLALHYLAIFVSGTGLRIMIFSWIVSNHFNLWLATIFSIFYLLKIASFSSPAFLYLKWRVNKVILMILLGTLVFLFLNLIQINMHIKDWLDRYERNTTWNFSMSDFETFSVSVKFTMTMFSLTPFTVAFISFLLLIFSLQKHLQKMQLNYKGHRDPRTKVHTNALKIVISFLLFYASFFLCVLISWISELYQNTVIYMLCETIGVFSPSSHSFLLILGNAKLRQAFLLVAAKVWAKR
Taste receptor type 2 member 4 (Homo sapiens), sequence (Q9NYW5 whole entry): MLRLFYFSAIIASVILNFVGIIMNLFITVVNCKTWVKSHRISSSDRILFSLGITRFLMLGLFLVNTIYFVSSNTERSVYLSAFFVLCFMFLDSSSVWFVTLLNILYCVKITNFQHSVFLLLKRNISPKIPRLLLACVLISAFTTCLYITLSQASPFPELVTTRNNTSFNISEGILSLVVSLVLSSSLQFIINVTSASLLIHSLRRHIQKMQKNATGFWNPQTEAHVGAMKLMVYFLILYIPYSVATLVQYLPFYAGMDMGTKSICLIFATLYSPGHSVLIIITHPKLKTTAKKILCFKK
Taste receptor type 2 member 31 (Homo sapiens), sequence (P59538 whole entry): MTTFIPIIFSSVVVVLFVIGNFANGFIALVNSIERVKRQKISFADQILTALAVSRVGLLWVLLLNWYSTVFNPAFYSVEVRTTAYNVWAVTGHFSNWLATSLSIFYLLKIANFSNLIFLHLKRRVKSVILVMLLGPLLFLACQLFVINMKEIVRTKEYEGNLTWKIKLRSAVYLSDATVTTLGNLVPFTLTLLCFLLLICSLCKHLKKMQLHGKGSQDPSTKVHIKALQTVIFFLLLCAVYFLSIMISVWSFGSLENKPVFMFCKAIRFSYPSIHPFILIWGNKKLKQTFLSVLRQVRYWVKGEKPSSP
Taste receptor type 2 member 50 (Homo sapiens), sequence (P59544 whole entry): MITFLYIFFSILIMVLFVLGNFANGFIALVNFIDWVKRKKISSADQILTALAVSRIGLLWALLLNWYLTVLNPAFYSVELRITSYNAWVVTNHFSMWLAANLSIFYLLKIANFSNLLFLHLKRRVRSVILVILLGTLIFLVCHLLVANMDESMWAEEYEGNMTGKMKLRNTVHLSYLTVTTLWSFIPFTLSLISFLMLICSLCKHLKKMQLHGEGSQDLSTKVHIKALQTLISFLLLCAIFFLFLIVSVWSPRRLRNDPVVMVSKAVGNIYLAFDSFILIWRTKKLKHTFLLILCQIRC
Taste receptor type 2 member 9 (Homo sapiens), sequence (Q9NYW1 whole entry): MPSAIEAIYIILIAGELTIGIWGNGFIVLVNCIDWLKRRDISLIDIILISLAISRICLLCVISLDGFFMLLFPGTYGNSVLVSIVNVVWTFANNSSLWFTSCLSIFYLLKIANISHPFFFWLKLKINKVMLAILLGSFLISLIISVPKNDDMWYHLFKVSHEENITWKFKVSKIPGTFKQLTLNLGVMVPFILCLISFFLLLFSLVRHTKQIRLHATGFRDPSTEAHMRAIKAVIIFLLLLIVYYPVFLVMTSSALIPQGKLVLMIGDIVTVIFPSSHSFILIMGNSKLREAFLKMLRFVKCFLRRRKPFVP
Taste receptor type 2 member 41 (Homo sapiens), sequence (P59536 whole entry): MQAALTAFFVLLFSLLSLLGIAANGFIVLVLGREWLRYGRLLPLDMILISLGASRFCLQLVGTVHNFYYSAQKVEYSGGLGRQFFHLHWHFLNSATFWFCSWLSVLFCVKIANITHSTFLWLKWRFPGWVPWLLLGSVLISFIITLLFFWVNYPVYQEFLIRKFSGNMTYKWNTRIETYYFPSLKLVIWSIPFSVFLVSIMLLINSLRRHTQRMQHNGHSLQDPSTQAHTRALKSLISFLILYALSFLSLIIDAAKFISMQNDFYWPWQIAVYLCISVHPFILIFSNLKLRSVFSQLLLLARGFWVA
Taste receptor type 2 member 39 (Homo sapiens), sequence (P59534 whole entry): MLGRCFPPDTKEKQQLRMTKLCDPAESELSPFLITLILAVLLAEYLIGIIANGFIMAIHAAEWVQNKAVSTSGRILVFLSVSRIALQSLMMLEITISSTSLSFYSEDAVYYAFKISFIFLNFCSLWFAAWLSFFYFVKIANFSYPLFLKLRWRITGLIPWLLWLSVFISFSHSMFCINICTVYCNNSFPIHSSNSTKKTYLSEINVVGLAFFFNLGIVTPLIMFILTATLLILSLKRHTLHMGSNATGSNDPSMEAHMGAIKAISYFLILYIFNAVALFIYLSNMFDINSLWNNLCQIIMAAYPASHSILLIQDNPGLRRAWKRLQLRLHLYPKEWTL

For orientation: solubility means the dissolved amount per volume that the medium holds. In data set [1], `Cc1noc(C)c1Cn1cc(N2C(=O)CN(Cc3cccc(O)c3)C2=O)cn1` came in with a solubility at 24 h of 244 µM (≈ 93.1 µg/mL). The Ratio in data set [2] stood at 11600. Besides, the figures for the remaining at 24 h in data set [3] and in data set [4] were above 99% and 55%, respectively. Besides, the Activity came to 119% in data set [5]; 103% in data set [6]; 117% in [7]; 13% in data set [8]; 106% in data set [9]; 127% in [10]. Further, the Activity in data set [11] is 124%; in data set [12], 92%; in data set [13], 74%; in data set [14], 99%; in data set [15] it was 99%; in the data set with Homo sapiens, above 78%.

`Cc1noc(C)c1Cn1cc(N2C(=O)N(Cc3cccc(O)c3)C(C)(C)C2=O)cn1` displayed a solubility at 24 h in data set [1] of 72 µM (≈ 29.5 µg/mL). Also, in data set [2], the Ratio turned out to be 1290. The remaining at 24 h in data set [3] and in data set [4] was above 99% each time. Also, the Activity in data set [5] is 97%; in data set [6], 72%; in [7], 215%; in data set [8] it was 7%; in data set [9], 98%; in [10] it was 95%. Besides, the Activity in [11] came out at 97%; in [12], 59%; in data set [13], 150%; in data set [14], 133%; in [15], 91%. In addition, the result in the data set on Homo sapiens was Active.
